Experimental data as given in article PMC3514448 (ACS chemical biology, 2012).
Converted amounts (≈) assume the structure as drawn. Like-named read-outs stand apart in the source and are kept apart here.

Legend:
[1] = target: EcFtsZ (Escherichia coli, UniProt P0A9A6); assay type: biochemical; details: for Inhibition of EcFtsZ GTPase activity with detergent: 0.01% Triton X-100; for Inhibition of EcFtsZ GTPase activity at increasing FtsZ concentrations: increasing protein concentration
[2] = target: T1, BsFtsZ (Bacillus subtilis, UniProt P17865); experiment: Enzyme-coupled GTPase assay, BsFtsZ; assay type: biochemical; details: for Inhibition of BsFtsZ GTPase activity with detergent: 0.01% Triton X-100; for Inhibition of BsFtsZ GTPase activity at increasing FtsZ concentrations: increasing protein concentration; for Inhibition of BsFtsZ GTPase activity: absence of Triton X-100
T1 sequence (P17865 whole entry): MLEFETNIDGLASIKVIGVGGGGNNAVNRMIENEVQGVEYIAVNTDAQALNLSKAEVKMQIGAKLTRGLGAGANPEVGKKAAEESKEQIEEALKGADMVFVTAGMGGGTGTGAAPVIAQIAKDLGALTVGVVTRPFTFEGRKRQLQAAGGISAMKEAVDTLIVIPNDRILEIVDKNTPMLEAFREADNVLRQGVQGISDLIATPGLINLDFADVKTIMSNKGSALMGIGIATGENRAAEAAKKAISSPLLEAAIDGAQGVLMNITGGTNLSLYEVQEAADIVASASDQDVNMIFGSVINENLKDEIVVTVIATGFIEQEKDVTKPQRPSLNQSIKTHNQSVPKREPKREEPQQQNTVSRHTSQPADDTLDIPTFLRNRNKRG

[3] = target: T2, Dnm1 (Saccharomyces cerevisiae, UniProt P54861); experiment: GTPase activity of the eukaryotic GTPase Dnm1; assay type: biochemical
T2 sequence (P54861 1-757): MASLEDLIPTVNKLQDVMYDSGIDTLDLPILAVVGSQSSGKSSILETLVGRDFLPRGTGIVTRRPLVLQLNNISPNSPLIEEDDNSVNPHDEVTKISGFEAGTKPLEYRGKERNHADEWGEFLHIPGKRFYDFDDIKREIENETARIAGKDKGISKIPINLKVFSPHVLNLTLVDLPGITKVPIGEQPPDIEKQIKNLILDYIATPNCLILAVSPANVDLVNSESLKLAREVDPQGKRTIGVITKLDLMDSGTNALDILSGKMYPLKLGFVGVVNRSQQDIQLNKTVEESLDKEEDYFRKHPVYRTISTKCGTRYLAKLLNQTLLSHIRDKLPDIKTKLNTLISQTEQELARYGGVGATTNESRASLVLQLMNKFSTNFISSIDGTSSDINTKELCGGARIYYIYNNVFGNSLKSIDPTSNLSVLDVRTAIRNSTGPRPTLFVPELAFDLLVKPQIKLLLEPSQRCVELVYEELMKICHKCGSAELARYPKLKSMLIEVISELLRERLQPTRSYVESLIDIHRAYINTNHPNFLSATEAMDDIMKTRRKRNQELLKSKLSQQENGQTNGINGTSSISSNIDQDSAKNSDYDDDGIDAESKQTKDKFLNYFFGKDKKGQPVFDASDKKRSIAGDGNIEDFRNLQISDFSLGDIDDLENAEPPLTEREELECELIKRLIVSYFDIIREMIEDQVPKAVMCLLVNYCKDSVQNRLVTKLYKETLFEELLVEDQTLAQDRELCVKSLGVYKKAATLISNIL

[4] = system: FtsZ; details: cited from earlier work
[5] = system: tubulin; details: berberine even at high concentration (100 μM); cited from earlier work
[6] = system: FtsZ; experiment: Malachite green GTPase assay under approximate Merck viriditoxin conditions; assay type: biochemical; details: up to 128 μM; 50 mM Tris, 34 mM KCl, 0.75 mM Mg(OAc)2, 2.5 mM CaCl2, 50 μg/mL DEAE-Dextran, 37 °C
[7] = Chemical stability on storage; assay type: physicochemical; details: degrades if not stored free of solvent and at low temperature
[8] = system: B. subtilis strain 168; experiment: Antimicrobial activity; assay type: cell-based, Bacillus subtilis
[9] = target: SaFtsZ (Staphylococcus aureus, UniProt P0A031); experiment: GTPase assay, SaFtsZ; assay type: biochemical
SaFtsZ, sequence (P0A031 whole entry): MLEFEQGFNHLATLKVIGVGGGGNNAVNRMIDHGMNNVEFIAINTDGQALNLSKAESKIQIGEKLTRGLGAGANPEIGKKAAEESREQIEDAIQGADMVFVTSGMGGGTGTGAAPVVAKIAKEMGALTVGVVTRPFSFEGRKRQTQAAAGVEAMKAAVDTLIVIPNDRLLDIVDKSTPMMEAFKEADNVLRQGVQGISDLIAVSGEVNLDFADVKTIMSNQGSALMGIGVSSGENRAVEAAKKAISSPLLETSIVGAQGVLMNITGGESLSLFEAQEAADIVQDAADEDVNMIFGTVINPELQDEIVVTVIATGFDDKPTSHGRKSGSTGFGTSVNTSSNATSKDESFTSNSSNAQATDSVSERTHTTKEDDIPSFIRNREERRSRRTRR
Summary of the method: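 Recombinant S. aureus FtsZ (pET11a, E. coli C41(DE3), IPTG 30 °C 5 h) purified by ammonium sulfate and anion exchange; BCA concentration divided by 0.75. 10 μM FtsZ with inhibitor in DMSO, pH 6.5 MES/Mg(OAc)2/KOAc, preincubated 5 min, then GTP added. Coupled: PK/LDH, PEP, NADH, A340 over time at ~25 °C. Malachite green: 30 °C, EDTA-quenched time points, A630 against phosphate standards.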

[10] = target: T1, BsFtsZ; experiment: Malachite green GTPase assay, BsFtsZ; assay type: biochemical; details: concentrations up to 100 μM
[11] = standard conditions, up to 200 μM

EcFtsZ, sequence (P0A9A6 whole entry): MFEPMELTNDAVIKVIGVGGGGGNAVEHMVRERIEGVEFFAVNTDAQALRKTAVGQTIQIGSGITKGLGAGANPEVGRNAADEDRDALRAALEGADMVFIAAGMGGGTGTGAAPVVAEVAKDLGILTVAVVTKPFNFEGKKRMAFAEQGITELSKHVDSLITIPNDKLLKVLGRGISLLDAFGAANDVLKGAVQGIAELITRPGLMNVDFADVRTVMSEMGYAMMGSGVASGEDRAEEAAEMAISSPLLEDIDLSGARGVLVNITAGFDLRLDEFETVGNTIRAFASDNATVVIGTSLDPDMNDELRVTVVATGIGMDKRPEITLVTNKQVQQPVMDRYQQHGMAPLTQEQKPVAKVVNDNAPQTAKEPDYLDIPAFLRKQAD

In the case of Zantrin Z3, the “Inhibition of EcFtsZ GTPase activity with detergent” value [1] is reported as “maintained”, the “Inhibition of EcFtsZ GTPase activity at increasing FtsZ concentrations” value [1] is reported as “maintained” and the IC50 ([1]; read-out: IC50 for inhibition of EcFtsZ GTPase activity, no Triton X-100) is reported as 20 µM. The “Inhibition of BsFtsZ GTPase activity with detergent” value [2] was “maintained” and the “Inhibition of BsFtsZ GTPase activity at increasing FtsZ concentrations” value [2] was “maintained”.

For `Oc1ccc(Cl)cc1Cc1cc(Cl)cc(Cc2cc(Cl)ccc2O)c1O` [zantrin Z1], the “Inhibition of EcFtsZ GTPase activity” value ([1]; absence of Triton X-100) was “exhibited the published activity” and the “Inhibition of BsFtsZ GTPase activity” value [2] was “exhibited the published activity”.

For `CC(C)c1c(O)ccc2c1CC[C@H]1C(C)(C)CCC[C@]21C` [totarol], the “Inhibition of EcFtsZ GTPase activity with detergent” value [1] was “vanished”, the “Inhibition of EcFtsZ GTPase activity” value ([1]; absence of Triton X-100) was “reproduce the IC50” and the “Inhibition of EcFtsZ GTPase activity at increasing FtsZ concentrations” value [1] was “decreased nearly to the point of having no effect”. The “Dnm1 GTPase activity on addition of detergent” value ([3]; 0.01% Triton X-100) was “completely restored”, the “Effect on Dnm1 GTPase activity” value ([3]; micromolar concentrations, no detergent) was “significant reduction” and the “Inhibition of BsFtsZ GTPase activity with detergent” value [2] was “vanished”. The “Inhibition of BsFtsZ GTPase activity” value [2] was “reproduce the IC50” and the “Inhibition of BsFtsZ GTPase activity at increasing FtsZ concentrations” value [2] was “decreased nearly to the point of having no effect”.

For `COc1nc2c(=O)[nH]c(N)nc2n1[C@@H]1O[C@H](COP(=O)(O)OP(=O)(O)OP(=O)(O)O)[C@@H](O)[C@H]1O` [8-methoxy GTP], the “Concentration at which the GTPase activity of FtsZ is inhibited” value [4] is given as 15 µM.

For `COc1ccc2cc3[n+](cc2c1OC)CCc1cc2c(cc1-3)OCO2` [berberine], the “Inhibition of tubulin assembly” value [5] is listed as “does not do so”.

In the case of `O=C1CC(c2ccc(O)cc2)Oc2c(Cc3ccccc3O)c(O)c(Cc3ccccc3O)c(O)c21` (stereo not shown) [4′-hydroxydichamanetin], the “Inhibition of EcFtsZ GTPase activity” value [1] is reported as “exhibited the published activity” and the “Inhibition of BsFtsZ GTPase activity” value [2] is reported as “exhibited the published activity”.

In the case of `COC(=O)CC1Cc2cc3cc(OC)c(-c4c(OC)cc5cc6c(c(O)c5c4O)C(=O)OC(CC(=O)OC)C6)c(O)c3c(O)c2C(=O)O1` (stereo not shown) [Viriditoxin, viriditoxin], the “Inhibition of E. coli FtsZ” value [1, 11] is listed as “no inhibition”, the “Inhibition of FtsZ GTPase under Merck conditions” value [6] is listed as “no inhibition” and the IC50 ([4]; read-out: Reported IC50 (FtsZ)) is listed as 10 µM. For the same molecule, the “Inhibition of B. subtilis FtsZ” value [2, 11] was “no inhibition” and the Chemical stability [7] was “chemically unstable”.

For `NC(=O)c1c(F)ccc(OCc2nc3cc(Cl)cnc3s2)c1F` [PC190723], the MIC [8] was 1 µM (≈ 0.356 µg/mL), the “Inhibition of SaFtsZ GTPase activity” value [9] was “no inhibition” and the “Change of SaFtsZ GTPase activity” value ([9]; basal activity ~0.5 GTP/FtsZ/min) was “dose-dependent and reproducible increase in activity”. For the same molecule, the “Inhibition of BsFtsZ, enzyme-coupled assay” value ([2]; concentrations up to 100 μM) was “no inhibition” and the “Inhibition of BsFtsZ, malachite green assay” value [10] was “no inhibition”.

In the case of `C[n+]1cc2c3c(ccc2c2ccc4cc5c(cc4c21)OCO5)OCO3` [sanguinarine], the “Inhibition of tubulin assembly” value [5] is listed as “inhibit tubulin assembly”.

For `O=C1C[C@@H](c2ccccc2)Oc2c(Cc3ccccc3O)c(O)c(Cc3ccccc3O)c(O)c21` [Dichamanetin], the “Reported activity (FtsZ inhibition)” value [4] is listed as 12.5 µM.
